{"data": "Published values collected from several papers", "target": "Megakaryocyte-associated tyrosine-protein kinase (MATK, Homo sapiens, UniProt P42679)", "Residues used in one study (P42679 1-507)": "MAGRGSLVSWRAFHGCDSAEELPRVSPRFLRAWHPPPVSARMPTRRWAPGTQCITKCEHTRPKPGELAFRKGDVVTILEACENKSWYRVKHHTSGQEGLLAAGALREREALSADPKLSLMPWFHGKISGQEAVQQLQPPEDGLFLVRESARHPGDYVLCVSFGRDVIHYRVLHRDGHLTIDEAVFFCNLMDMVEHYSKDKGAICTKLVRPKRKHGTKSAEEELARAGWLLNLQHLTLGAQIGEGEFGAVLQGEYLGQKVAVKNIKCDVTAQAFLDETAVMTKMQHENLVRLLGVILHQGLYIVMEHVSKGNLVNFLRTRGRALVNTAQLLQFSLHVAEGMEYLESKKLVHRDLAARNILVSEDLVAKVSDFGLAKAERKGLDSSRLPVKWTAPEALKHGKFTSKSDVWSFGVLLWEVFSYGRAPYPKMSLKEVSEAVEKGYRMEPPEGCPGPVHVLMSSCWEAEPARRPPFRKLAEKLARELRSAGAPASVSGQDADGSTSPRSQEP"}
{"SMILES": "c1nc2c(Nc3ccc4c(c3)OCCO4)nc(Nc3ccc4c(c3)OCCO4)nc2[nH]1", "assay": "enzyme activity, inhibitor", "conditions": "10 µM", "endpoint": "activity vs control", "result": "49%"}
{"SMILES": "CN(C)C(=O)Cn1cc(-c2nc([C@@](C)(c3ccc(-c4cnc(N)nc4)cc3)C3CC3)no2)cn1", "assay": "cell-free assay, competition with immobilised ligand", "conditions": "1 µM", "endpoint": "remaining binding", "result": "77%"}
{"SMILES": "CC(C)(C)c1nc2c(s1)c1nc(N)ncc1c1ccc(NS(=O)(=O)c3c(F)cccc3F)c(F)c12", "assay": "enzyme activity, inhibitor, radiometric", "conditions": "1 µM", "endpoint": "remaining activity", "result": "101%"}
{"SMILES": "CCCS(=O)(=O)Nc1ccc(F)c(C(=O)c2c[nH]c3ncc(-c4ccc(Cl)cc4)cc23)c1F", "assay": "enzyme activity, inhibitor", "conditions": "1 µM", "endpoint": "inhibition", "result": "< 20%"}
{"SMILES": "Cc1cnn2ncc(-c3ccnc(N(C)C)n3)c2c1", "assay": "binding", "conditions": "1 µM", "endpoint": "remaining binding", "result": "100%"}
{"SMILES": "O=C1NC(=O)c2cc(Nc3ccc(F)cc3)c(Nc3ccc(F)cc3)cc21", "assay": "cell-free assay", "conditions": "0.5 µM", "endpoint": "remaining signal", "result": "93.5%"}
{"SMILES": "CC1=C(C#N)C(c2ccc3c(c2)c(NC(=O)c2ccccc2C)nn3C)C(C#N)=C(C)N1", "assay": "cell-free assay, competition with immobilised ligand", "conditions": "1 µM", "endpoint": "remaining binding", "result": "79%"}
{"SMILES": "Cc1ccc(C(=O)Nc2ccc(CN3CCN(C)CC3)c(C(F)(F)F)c2)cc1C#Cc1cnc2cccnn12", "assay": "enzyme activity, inhibitor", "conditions": "23.5 nM", "endpoint": "remaining activity", "result": "52%"}
{"SMILES": "O=C(Nc1cnn(-c2csc(C(=O)NC3COC3)c2)c1)Nc1ccccc1Cl", "assay": "enzyme activity, inhibitor", "conditions": "5 µM", "endpoint": "remaining activity", "result": "99.7%"}
{"SMILES": "COc1cc2ncnc(Nc3ccc(Oc4ccccc4)cc3C)c2cc1OC", "assay": "enzyme activity, inhibitor", "conditions": "1 µM", "endpoint": "inhibition", "result": "0%"}
{"SMILES": "O=C(O)[C@@H]1[C@@H](Cn2nnc3ccccc3c2=O)CC[C@H]1C(=O)c1ccc(OCCC2CCOCC2)cc1", "assay": "cell-free assay, competition with immobilised ligand", "conditions": "1 µM", "endpoint": "remaining binding", "result": "95%"}
{"SMILES": "N#CCCc1ccc2c(c1)-c1[nH]c3ccc([N+](=O)[O-])cc3c1CC(=O)N2", "assay": "cell-free assay", "conditions": "0.5 µM", "endpoint": "remaining signal", "result": "101%"}
